Bioassay records as filed in PubChem BioAssay.
PGC1a acetyl up: compounds raising PGC1a acetylation signal, primary screen, PGC1a modulator project, cell-based, U2OS, AlphaScreen, signal-increasing mode | overnight | activation, % at 15.6 µM | 0.21% of 350,000 active | AID 651723, 2012;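 active means every replicate reaching activation of at least 50%, whatever the mean replicate activation; inconclusive means replicates that disagree or another doubt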;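 further: hits raise the AlphaScreen acetylation signal above neutral controls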
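detection = AlphaScreen lysate read | assay system = U2OS cells expressing flag-PGC1a plus GCN5 | input = 7000 cells/well | dosing = one concentration | times = compound overnight at 37 °C, each detection step 1 h RT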
G6PC hep suppr: suppressors of forskolin-stimulated G6PC mRNA, dose response, PGC-1a acetylation activator project, cell-based, hepatocytes, RT-qPCR, cherry-picked samples; G6PC suppression (normalized activity, % of positive control; higher = more suppression), % at 26 µM; primary mouse hepatocytes; shares compounds with PGC1a acetyl up; 240 tested, under 10 active; AID 743463, 2014;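 active means dose curves showing G6PC suppression whose half-maximal dose is at most twice the top valid dose; inconclusive means flat curves with moderate negative activity, or unreliable fits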;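 further: G6PC expression relative to GAPDH housekeeping gene as delta delta Ct; 0% = median of neutral control wells and 100% = median of positive control wells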
PCK1 hep suppr: suppression of PCK1 mRNA in primary hepatocytes, dose response, PGC-1a acetylation activator project, cell-based, primary mouse hepatocytes, RT-qPCR, cherry-pick; shares compounds with PGC1a acetyl up; forskolin-stimulated; PCK1 expression decrease, unspecified at 26 µM; 230 tested, under 10 active;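 active means compounds lowering PCK1 expression whose fitted half-maximal concentration is at most twice the top tested dose; inconclusive means flat fit with moderate opposite-direction effect, or poor fit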;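 further: values are delta delta Ct of PCK1 relative to GAPDH; higher delta delta Ct means lower PCK1 expression so positive values indicate hits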
Hep PGC-1a down: suppression of PGC-1a mRNA in primary hepatocytes, dose response, PGC-1a acetylation activator project, cell-based, primary mouse hepatocytes, RT-qPCR, cherry-pick | max activity (PGC-1a expression decrease), % | shares compounds with PGC1a acetyl up | PGC-1a mRNA qPCR, forskolin; top dose 26 µM | AID 743467, 2014 | 240 tested, under 10 active;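 active means compound lowering PGC-1a expression with fitted half-maximal concentration at most twice its top tested dose; inconclusive means flat curve with moderate opposite-direction effect, or poor fit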;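 further: 0% = neutral control wells median and 100% = positive control wells median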
An asterisk follows results filed as active; [ ] = remark or other dose. The list is a sample of the results.

What do the screens show for `C[C@@H]1CN([C@@H](C)CO)C(=O)c2c(c3ccccc3n2C)-c2ccccc2CO[C@@H]1CN(C)C(=O)Oc1ccccc1`?
PGC1a acetyl up: inconclusive; G6PC hep suppr: 488; PCK1 hep suppr: inconclusive; Hep PGC-1a down: 276

What do the screens show for `CC(=O)OCC12CC(OC(=O)CC(C)C)C(C)=CC1OC1C(O)C(OC(C)=O)C2(C)C12CO2` (stereo not given)?
PGC1a acetyl up: -74

Results for O=c1[nH]c2ccccc2n1C1CCN(C(c2cc3ccccc3o2)c2nnnn2Cc2ccccc2)CC1 (stereo not given) ?
PGC1a acetyl up: -49

What do the screens show for `CCCN(CCC)[C@@H]1CCc2cccc(O)c2C1`?
PGC1a acetyl up: -42

What do the screens show for `COc1ccc(OC(=O)N(C)C[C@H]2OCc3ccccc3-c3c(n(C)c4ccccc34)C(=O)N([C@H](C)CO)C[C@H]2C)cc1`?
PGC1a acetyl up: 173*; G6PC hep suppr: 1; PCK1 hep suppr: 9.7; Hep PGC-1a down: 49

What do the screens show for `COc1ccc(C(c2ccc(OC)cc2)C(Cl)(Cl)Cl)cc1`?
PGC1a acetyl up: 93*

What do the screens show for `C[C@]12CC[C@H]3[C@@H](CC[C@]4(O)C[C@@H](O)CC[C@]34C=O)[C@@]1(O)CC[C@@H]2C1=CC(=O)OC1`?
PGC1a acetyl up: -96

What do the screens show for `CC(=O)OC1CC2(O)C3CCC4CC(O)CCC4(C)C3CCC2(C)C1C1=CC(=O)OC1` (stereo not given)?
PGC1a acetyl up: -65

What do the screens show for `COC(=O)C1C2c3ccccc3OC1(C)N=c1s/c(=C/c3cn(C)nc3C)c(=O)n12` (stereo not given)?
PGC1a acetyl up: -46

What do the screens show for `COc1ccc(C[C@H]2NC[C@H](O)[C@H]2OC(C)=O)cc1`?
PGC1a acetyl up: -90

How did C[C@@H]1O[C@@H](O[C@H]2C[C@@H](O)[C@]3(CO)[C@H]4[C@H](O)C[C@]5(C)[C@@H](C6=CC(=O)OC6)CC[C@]5(O)[C@@H]4CC[C@]3(O)C2)[C@H](O)[C@H](O)[C@H]1O do in these assays?
PGC1a acetyl up: -83

What do the screens show for `CC1=NN(c2ccccc2)C(=O)/C1=C/c1c(O)[nH]c(=O)[nH]c1=O`?
PGC1a acetyl up: -49

What do the screens show for `CC1CC(C)CC(C)C(O)C(C#N)=CC=CCC(C2CCCC2C(=O)O)OC(=O)CC(O)C(C)C1` (stereo not given)?
PGC1a acetyl up: -60
